Compound activity deposited in PubChem BioAssay by Sanford-Burnham Center for Chemical Genomics.
Hits are enriched below; roughly 3.3% of the tested compounds scored in any of these assays.
SENP1 inh = inhibitors of human SENP1 SUMO protease catalytic domain. Q9P0U3. inhibition, % at 10 µM. recombinant SENP1 catalytic domain, CyPet-SUMO1-YPet FRET cleavage. 0.21% of 360,000 active;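 active means inhibition at least 30% at 10 µM, raw YFP signal under a set limit, fluorescence ratio 0.5 to 1.5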;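 further: 0% = enzyme with DMSO and 100% = no enzyme wells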
Target sequence (Q9P0U3 419-644 limits assumed): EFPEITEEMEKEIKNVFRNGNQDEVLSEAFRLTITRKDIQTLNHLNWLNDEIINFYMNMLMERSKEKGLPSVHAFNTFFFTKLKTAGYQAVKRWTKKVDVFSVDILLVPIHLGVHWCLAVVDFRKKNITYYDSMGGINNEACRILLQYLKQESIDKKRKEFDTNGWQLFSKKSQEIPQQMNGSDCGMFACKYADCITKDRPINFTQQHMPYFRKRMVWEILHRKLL
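system = hSENP1 catalytic domain, recombinant | reagent = SFCypet-SUMO1-SFYpet substrate at 25 nM | doses = one dose per compound, 10 µM, 0.5% DMSO | incubation = enzyme reaction for 50 min at room temperature, dark | measured by = FRET, CFP and YFP emission | controls = no-enzyme low, enzyme-DMSO high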
SENP8 block-1 = inhibitors of human SENP8 protease. Q96LD8. AID 2540. purified SENP8, Z-RLRGG-aminoluciferin cleavage, luminescence. 1.2% of 330,000 active. inhibition, % at 10 µM; in the data active means inhibition above about 50%
Target sequence (Q96LD8 whole entry, looked up): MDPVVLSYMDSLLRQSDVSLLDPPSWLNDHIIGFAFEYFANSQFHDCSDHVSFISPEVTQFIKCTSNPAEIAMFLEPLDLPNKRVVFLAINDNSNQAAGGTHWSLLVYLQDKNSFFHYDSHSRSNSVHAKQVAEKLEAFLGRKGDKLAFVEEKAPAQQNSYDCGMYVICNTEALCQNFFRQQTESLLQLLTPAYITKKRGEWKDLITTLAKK
SENP6 inh = inhibitors of human SENP6 protease; Q9GZR1; Recombinant SENP6 catalytic domain, aminoluciferin luminescence; inhibition, % at 10 µM; 1.8% of 330,000 active; AID 2599;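 active means inhibition above about 50% at the single tested dose, limit read from the data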;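 further: plate controls were DMSO wells with enzyme for no effect and DMSO wells lacking enzyme for full effect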
SENP8 block-2 = SENP8 (human) protease inhibition; Q96LD8; recombinant SENP8, Nedd8 substrate fluorescence; inhibition, % at 20 µM; 0.64% of 360,000 active; in the data active means inhibition mostly above about 40%, no sharp cut-off; inactive means mostly below about 27%
CendR NRP1 mod = modulators of CendR peptide binding to human neuropilin-1; inhibition, % at 25 µM; FAM-RPARPAR peptide binding to NRP-1, fluorescence polarization; 0.85% of 360,000 active;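 active means inhibition or corrected inhibition above about 18%, plus a signal ratio from 0.5 to 1.5, limit read from the data, passing the limit was not always enough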
SENP7 inh = inhibitors of human SENP7 protease. Q9BQF6. recombinant SENP7, Z-RLRGG-aminoluciferin luminescence, 40 min. inhibition, % at 5 µM. 1.5% of 330,000 active. AID 434973;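 active means inhibition above about 50% at the single test dose, limit read from the data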;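 further: plate controls were DMSO with enzyme for no effect and no enzyme buffer wells for full effect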
SENP8 confirm = human SENP8 inhibition, confirmed | shares compounds with SENP7 inh | Recombinant SENP8, Z-RLRGG-aminoluciferin luminescence, 60 min | inhibition, % at 12.5 µM | 40% of 6,200 active | AID 488912;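 active means mean inhibition across replicates above about 50%, limit read from the data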
SENP6 confirm = confirmation of human SENP6 protease inhibitors; shares compounds with SENP7 inh; recombinant SENP6, Z-RLRGG-aminoluciferin luminescence; inhibition, % at 12.5 µM; 58% of 6,200 active
SENP7 confirm = human SENP7 inhibition, confirmed; inhibition, % at 12.5 µM; recombinant SENP7, Z-RLRGG-aminoluciferin luminescence, 40 min; AID 488917; 69% of 6,200 active; shares compounds with SENP7 inh
Casp3 SENP sel = selectivity test for SENP inhibitors: human caspase-3 inhibition. 60% of 6,200 active. purified caspase-3, Z-DEVD-aminoluciferin luminescence, 60 min. inhibition, % at 12.5 µM. shares compounds with SENP7 inh. AID 488918;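 active means mean inhibition above about 50%, limit read from the data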;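 further: plate controls were enzyme with DMSO for no effect and wells without caspase-3 for full effect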
Target sequence (P42574 28-227 limits assumed): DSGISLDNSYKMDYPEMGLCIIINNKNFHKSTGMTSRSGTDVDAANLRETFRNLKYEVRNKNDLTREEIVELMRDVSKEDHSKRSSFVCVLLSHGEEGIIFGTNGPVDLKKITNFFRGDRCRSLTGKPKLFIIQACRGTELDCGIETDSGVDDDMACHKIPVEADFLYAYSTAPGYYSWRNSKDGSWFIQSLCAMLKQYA
Luc interf = luminescence interference (SENP counter-screen). AID 488919. shares compounds with SENP7 inh. inhibition, % at 12.5 µM. Pre-incubated SENP8/Z-RLRGG-aminoluciferin, luciferase luminescence interference. 39% of 6,200 active;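 active means mean inhibition above about 50% when retested at one dose, limit read from the data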;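 further: plate controls were DMSO wells with completed reaction for no effect and substrate without enzyme for full effect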
Numbers without * were called inactive; x = no result shown.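 How the source made its calls, unless noted: active means mean inhibition above about 50% in the one-dose retest (limit read from the data); inactive means the rest.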

SMILES | SENP1 inh | SENP8 block-1 | SENP6 inh | SENP8 block-2 | CendR NRP1 mod | SENP7 inh | SENP8 confirm | SENP6 confirm | SENP7 confirm | Casp3 SENP sel | Luc interf
CCOC(=O)NNc1ccccc1 | 1 | 6 | 8 | 25 | -1 | 1 | x | x | x | x | x
Cc1cccc(C(=O)OCC(=O)NCc2ccc(Cl)cc2)c1 | 3 | x | x | 14 | -10 | x | x | x | x | x | x
CCCc1[nH]n(-c2nc3ccccc3s2)c(=O)c1C=NCCN1CCOCC1 | -1 | 34 | 51* | 23 | -9 | 36 | 56* | 40 | 52* | 60* | 55*
Oc1cccc(/C=N/Nc2cccc3cccnc23)c1 | -99 | 96* | -7 | -81 | 0 | 92* | 97* | 100* | 104* | 94* | 93*
O=C1C(=O)c2ccccc2C(O)=C1CCCCl | 3 | 26 | 55* | 21 | 21 | 8 | 53* | 66* | 13 | 8 | 1
CCC1(O)CCCC2C3CCC4CC(=O)CCC4(C)C3C(=O)CC21C (stereo unspecified) | 0 | x | x | 1 | 11 | x | x | x | x | x | x
Cc1cc(C)cc(C(O)c2ncc(-c3cccc(C(F)(F)F)c3)[nH]2)c1 (stereo unspecified) | 0 | x | x | 20 | 13 | x | x | x | x | x | x
Cc1nc2ccccc2n1/N=C/c1ccc([N+](=O)[O-])s1 | 4 | 33 | 73* | 34 | 3 | 11 | -9 | 14 | 1 | -3 | -4
O=C1/C(=C/c2ccco2)CCC1C1CCCC1 (stereo unspecified) | -2 | 77* | 92* | 31 | -7 | 73* | -2 | 77* | 95* | 57* | 16
COc1ccc(C=C2SC(=S)NC2=O)cc1 | -6 | x | x | 25 | -68 | x | x | x | x | x | x
COc1ccc(Cc2cc(NCc3ccccc3)c3ncn(C(C)C)c3c2)cc1 | 1 | 5 | -2 | 12 | 19 | 3 | x | x | x | x | x
Cc1ccc2cc(C(c3nnnn3CC3CCCO3)N3CCc4ccccc4C3)c(=O)[nH]c2c1 (stereo unspecified) | -57 | 74* | 7 | -50 | -9 | 86* | 7 | 10 | 0 | -3 | -3
CCOC(=O)C1=CCC(c2ccc(N(CC)CC)cc2)N(S(=O)(=O)c2ccc(C)cc2)C1c1ccc([N+](=O)[O-])cc1 (stereo unspecified) | -21 | x | x | 14 | 10 | x | x | x | x | x | x
O=c1[nH]c(=O)c2cc([N+](=O)[O-])cc([N+](=O)[O-])c2[nH]1 | 0 | 3 | 25 | 38 | 7 | 9 | x | x | x | x | x
N#C/C(=C/c1ccco1)c1nc2ccccc2s1 | -28 | 86* | 38 | -10 | -2 | 78* | 82* | 86* | 95* | 85* | 55*
Cc1ccc(/C=C/C(=O)c2ccccc2)cc1 | 0 | 26 | 78* | 17 | -7 | 40 | 51* | 60* | 64* | 4 | 65*
COc1ccc(C(=O)Nc2sc3c(c2C(=O)O)CC(C)(C)OC3)cc1 | 3 | 44 | 63* | -278 | 1 | 43 | 8 | 56* | 0 | 50* | 2
COc1cc(S(=O)(=O)N2CCN(C(=O)c3cccs3)CC2)ccc1NC(C)=O | 3 | x | x | 22 | 7 | x | x | x | x | x | x
COc1ccc2c(c1)[nH]c1c(=O)n(CCCN3CCOCC3)cnc12 | 0 | 0 | -4 | 14 | -6 | 1 | x | x | x | x | x
Cc1cc(C(=O)C(C(c2ccccc2)N2CCOCC2)N2CCOCC2)ccc1Cl (stereo unspecified) | 2 | x | x | 16 | 6 | x | x | x | x | x | x
COc1ccc(CONc2ncnc3nonc23)cc1[N+](=O)[O-] | -1 | 55* | 70* | 11 | 7 | 46 | 2 | 50* | 83* | 70* | 62*
C[C@H](CO)N1C[C@H](C)[C@@H](CN(C)C(=O)CN2CCOCC2)Oc2cc(Br)ccc2S1(=O)=O | -1 | x | x | -3 | -6 | x | x | x | x | x | x
C=C(C)CNC(=O)c1ccc2nc(Cc3ccc(OC)cc3)oc2c1 | 3 | 17 | 49 | 33 | 6 | 51* | 40 | 39 | 75* | 66* | 48
Clc1ccc(/C=C/c2nc3ccccc3[nH]2)c(Cl)c1 | -4 | 97* | 100* | -273 | -10 | 99* | 99* | 100* | 104* | 98* | 34
COc1ccc(OC)c(CN2C(=O)c3ccccc3C2c2nnnn2-c2ccc3c(c2)OCCO3)c1 (stereo unspecified) | 3 | x | x | 17 | -19 | x | x | x | x | x | x
SMILES | SENP1 inh | SENP8 block-1 | SENP6 inh | SENP8 block-2 | CendR NRP1 mod | SENP7 inh | SENP8 confirm | SENP6 confirm | SENP7 confirm | Casp3 SENP sel | Luc interf
N/C(=N\OC(=O)c1ccc2ccccc2c1)c1ccccn1 | 3 | 96* | 94* | -20 | -7 | 101* | 95* | 97* | 102* | 98* | 27
COc1cccc2sc3ccc(C#CC4(O)CCCCC4)cc3c(=O)c12 | -50 | 89* | 93* | -320 | -34 | 88* | 91* | 95* | 100* | 82* | 46
CCc1nc2ccc(C(=O)N(C)Cc3ccco3)cn2c1N(C)CCCc1ccccc1 | -6 | x | x | -13 | -1 | x | x | x | x | x | x
Cc1ccc(S(=O)(=O)N2CCN(C(=O)C(O)c3ccccc3)CC2)cc1 (stereo unspecified) | 0 | x | x | 19 | -2 | x | x | x | x | x | x
O=C1CC(O)(C(F)F)Oc2ccc3ccccc3c21 (stereo unspecified) | -5 | 0 | 29 | -457 | 3 | 8 | x | x | x | x | x
O=C1/C(=C/c2ccc(O)cc2)COc2ccccc21 | 5 | 83* | 95* | -10 | -9 | 93* | 94* | 90* | 94* | 66* | 89*
CS(=O)(=O)c1ccc2nc(NC(=O)c3cccc([N+](=O)[O-])c3)sc2c1 | 3 | 95* | 95* | -14 | 3 | 97* | 98* | 99* | 102* | 97* | 78*
O=C(Nc1ccc(F)cc1)C(=O)C1C(=O)Nc2ccccc21 (stereo unspecified) | -1 | 1 | 24 | 25 | -16 | 13 | x | x | x | x | x
Cn1cc([N+](=O)[O-])c(C(=O)N/N=C\c2c[nH]c3ccccc23)n1 | -1 | -2 | -7 | 12 | -4 | 7 | x | x | x | x | x
Cc1ccnc(NC(=O)Nc2ccc(F)cc2)c1 | 0 | 30 | 71* | 20 | 4 | 42 | 17 | 31 | 42 | 22 | 3
O=C(Nc1ccc(C(=O)N2CCCC2)cc1)c1ccccc1F | 4 | 58* | 69* | 5 | 0 | 77* | 66* | 68* | 91* | 93* | 78*
